For assay [1], the system named is MCF7. The experiment in a line: Antiproliferative activity against human MCF7 cells assessed as cellular DNA content after 96 hrs by CyQUANT NF fluorescence assay relative to control. Type of assay: functional. The method, boiled down: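 Cells seeded at 750 (HT-29), 250 (PC-3) or 900 (T84, MCF7) cells/well, treated next day with concentration series for 72 h (HT-29, PC-3) or 96 h (T84, MCF7). Relative cell number from cellular DNA content by fluorescent DNA-binding dye. Variable-slope fit; efficiency = maximal inhibition (100% − Bottom) vs untreated; IC50 relative to the compound's own maximal efficiency.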

Assay [2] concerns HT-29. The experiment in a line: Induction of apoptosis in human HT-29 cells assessed as increase in phosphatidylserine externalization at 10 uM after 48 hrs by flow cytometry in presence of TNF-related apoptosis inducing ligand. Type of assay: functional, cell-based. The method, boiled down:
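HT-29 exposed 48 h to 10 μM compound, αFAS (10 ng/mL), TRAIL (30 ng/mL) or combinations. Phosphatidylserine externalization by annexin V flow cytometry. Expected combination effects from Bliss independence; means ± SEM, n = 4.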

Assay [3] deals with HT-29. The experiment in a line: Downregulation of CDK4 expression in human HT-29 cells at 10 uM after 48 hrs by immunoblotting method. Type of assay: functional, cell-based. The method, boiled down:
(§1)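 HT-29 exposed to 10 μM for 48 h; whole-cell lysates immunoblotted for the indicated proteins (total and cleaved PARP for the apoptosis line).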

The test system of assay [4] is HT-29. The experiment in a line: Induction of apoptosis in human HT-29 cells at 30 uM after 24 hrs by annexin V-FLUOS/propidium iodide staining-based flow cytometry in presence of ascorbic acid. In kind it is functional, cell-based. The essentials:
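HT-29 cells co-incubated 24 h with 30 μM compound and antioxidant: glutathione 2.5 mM, α-tocopherol 50 μM, or ascorbic acid 500 μM. Phosphatidylserine externalization measured by annexin V-FLUOS/propidium iodide staining and flow cytometry. Means ± SEM, n = 3.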

Assay [5] deals with HT-29. The experiment in a line: Induction of apoptosis in human HT-29 cells at 30 uM after 24 hrs by annexin V-FLUOS/propidium iodide staining-based flow cytometry in presence of N-acetylcysteine. Type of assay: functional, cell-based. The essentials: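 HT-29 treated 24 h with 30 μM with or without antioxidant (NAC 1 mM, D3T 25 μM). Apoptosis by annexin V/propidium iodide flow cytometry; means ± SEM, n = 3.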

The test system of assay [6] is HT-29. The experiment in a line: Induction of apoptosis in human HT-29 cells assessed as cleaved PARP level at 10 uM after 48 hrs. In kind it is functional, cell-based. The essentials: as §1
Assay [7] relates to HT-29. The experiment in a line: Antiproliferative activity against human HT-29 cells assessed as cellular DNA content at 20 uM after 48 hrs by CyQUANT NF fluorescence assay in presence of glutathione. In kind it is functional, cell-based. The method, boiled down:
(§2)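 HT-29 given concentration series of test compound with or without antioxidant (NAC 1 mM, GSH 2.5 mM, D3T 25 μM, α-tocopherol 50 μM, ascorbic acid 500 μM) for 48 h. Relative cell number from DNA-binding fluorescent dye; means ± SD, n = 4.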

The test system of assay [8] is HT-29. The experiment in a line: Antiproliferative activity against human HT-29 cells assessed as cellular DNA content at 20 uM after 48 hrs by CyQUANT NF fluorescence assay in presence of alpha-tocopherol. In kind it is functional, cell-based. The essentials:
as §2

Assay [9] deals with HT-29. The experiment in a line: Induction of apoptosis in human HT-29 cells assessed as increase in caspase 8 activity at 30 uM after 2 hrs by luminescent assay relative to control. In kind it is functional. The essentials: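 HT-29 cells exposed to compound 2 h; effector/initiator caspase enzymatic activity measured by luminescent assays, normalized to control treatment; means ± SEM, n = 4.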

The test system of assay [10] is HT-29. The experiment in a line: Antiproliferative activity against human HT-29 cells assessed as cellular DNA content after 72 hrs by CyQUANT NF fluorescence assay in presence of irinotecan. Type of assay: functional, cell-based. The essentials: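 HT-29 exposed 72 h to concentration series of mixtures at ratios 7:0 through 0:7 with the partner drug. Relative cell number from DNA-content fluorescence. IC70 = concentration giving 70% inhibition of total cells (means ± SD, n = 4); isobolograms by Loewe additivity, CI(M) = IC70(Mx)/IC70(x) + IC70(My)/IC70(y).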

The test system of assay [11] is HT-29. The experiment in a line: Increase in extracellular acidification rate in human HT-29 cells at 10 uM measured for 20 to 150 mins by time-resolved fluorescence assay. Type of assay: functional. The method, boiled down:
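HT-29 seeded 80 000 cells/well, held overnight at 37 °C without CO2. Low-buffering medium (1 mM PBS pH 7.4, 20 mM glucose, salts) with pH-sensitive lifetime probe, unsealed wells. Time-resolved fluorescence at 37 °C for 200 min, lifetime converted to pH. Acidification rate (H+ change/min) taken over 20–150 min; means ± SEM, n = 8.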

The test system of assay [12] is HT-29. The experiment in a line: Induction of apoptosis in human HT-29 cells assessed as phosphatidylserine externalization at 20 uM after 48 hrs by annexin V-FLUOS/propidium iodide staining-based flow cytometry (reference value: 8%). In kind it is functional.
In assay [13] the test system is HT-29. The experiment in a line: Induction of apoptosis in human HT-29 cells assessed as DNA fragmentation by measuring cytoplasmic BrdU-labeled DNA at 30 uM by ELISA. In kind it is functional, cell-based. The essentials: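 Cytosolic DNA by ELISA after 4 h treatment. BrdU method: cells (13 000/well) prelabelled with 10 μM BrdU for 2 days at 37 °C, unincorporated BrdU removed before treatment. Oligonucleosome method: 20 000 cells/well, 1 day at 37 °C. Cell-free background subtracted, normalized to vehicle; means ± SEM, n = 4.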

Activity calls are given as the source filed them. The calls are words filed in the database; no cut-off is given here.

Regarding `COc1c(CC=C(C)C)c(O)c(C(=O)O)c(CCc2ccccc2)c1CC=C(C)C`, the Efficacy in assay [1] worked out at 92%. Besides, the result in assay [2], in assay [3], in assay [4], in assay [5], in assay [6] and in assay [7] was Active. Further, the result in assay [8], in assay [10] and in [13] was Active. Besides, the “fold change (FC)” value in assay [9] was 3. Further, the Activity was 2.9 ×10⁻⁹ /min in assay [11] and 44% in assay [12].

These data come from ChEMBL document CHEMBL3779787, “Amorfrutin C Induces Apoptosis and Inhibits Proliferation in Colon Cancer Cells through Targeting Mitochondria” (J Nat Prod, 2016).
